Data published in ChEMBL document CHEMBL2346641, “Discovery of disubstituted piperidines and homopiperidines as potent dual NK1 receptor antagonists-serotonin reuptake transporter inhibitors for the treatment of depression” (Bioorg Med Chem, 2013).
Calls of active or inactive are those of the source.

How the values were obtained:
[1] = Drug uptake in gerbil serum at 0.1 mg/kg, ip after 36 mins; assay type: ADME, organism-based; design: dose 0.1 mg/kg, route intraperitoneal; conditions: gerbillinae, read-out: Drug uptake
Summary of the method: (§1)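 Gerbils given IP doses as a solution in 100% PEG-400. Brain and serum sampled 36 min post-injection, covering the time from dosing to the end of the behavioral test. Values are means (n = 3) with SD.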

[2] = Drug uptake in gerbil brain at 30 mg/kg, ip after 36 mins; assay type: ADME, organism-based; design: dose 30 mg/kg, route intraperitoneal; conditions: gerbillinae, read-out: Drug uptake; summary of the method: as §1
[3] = target: T1, Sodium-dependent dopamine transporter (Homo sapiens, UniProt Q01959); assay: Inhibition of DAT (unknown origin)
[4] = target: Histamine H1 receptor (Homo sapiens) (UniProt P35367); assay: Inhibition of histamine H1 receptor (unknown origin) at 10 uM
Summary of the method: (§2)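 Screened at 10 µM in a commercial panel of over 70 receptors. Significance threshold set at ≥50% inhibition.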

[5] = Drug uptake in gerbil brain at 10 mg/kg, ip after 36 mins; assay type: ADME, organism-based; design: dose 10 mg/kg, route intraperitoneal; conditions: gerbillinae, read-out: Drug uptake; summary of the method: as §1
[6] = Binding affinity to gerbil NK1 receptor; design: species or system Gerbillinae
Gerbillinae [7] = assay: Antidepressant activity in gerbil assessed as decrease in immobility time at 0.3 to 3 mg/kg, ip administered for 30 mins prior to testing measured for 6 mins by forced swimming test; assay type: functional, organism-based
[8] = target: T1, Sodium-dependent dopamine transporter; assay: Inhibition of DAT (unknown origin) at 10 uM; summary of the method: as §2
[9] = Drug uptake in gerbil brain at 1 mg/kg, ip after 36 mins; assay type: ADME, organism-based; design: dose 1 mg/kg, route intraperitoneal; conditions: gerbillinae, read-out: Drug uptake; summary of the method: as §1
[10] = Ratio of drug level in brain to serum in gerbil at 0.1 mg/kg, ip after 36 mins; assay type: ADME, organism-based; design: dose 0.1 mg/kg, route intraperitoneal; conditions: gerbillinae
Summary of the method: (§3)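 Gerbils given single IP dose in 100% PEG-400 (0.1–30 mg/kg); brain and serum sampled 36 min post-dose, matching the interval from dosing to end of forced swim test. Drug concentrations (nM) measured in each matrix and brain-to-serum ratio calculated; mean of n = 3 with SD.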

Gerbillinae [11] = assay: Antidepressant activity in gerbil assessed as decrease in immobility time at 0.1 mg/kg, ip administered for 30 mins prior to testing measured for 6 mins by forced swimming test relative to vehicle-treated control; assay type: functional, organism-based; design: dose 0.1 mg/kg
[12] = Drug uptake in gerbil serum at 1 mg/kg, ip after 36 mins; assay type: ADME, organism-based; design: dose 1 mg/kg, route intraperitoneal; conditions: gerbillinae, read-out: Drug uptake; summary of the method: as §1
[13] = Ratio of drug level in brain to serum in gerbil at 3 mg/kg, ip after 36 mins; assay type: ADME, organism-based; design: dose 3 mg/kg, route intraperitoneal; conditions: gerbillinae; summary of the method: as §3
[14] = target: T2, Sodium-dependent noradrenaline transporter (Homo sapiens, UniProt P23975); assay: Inhibition of NET (unknown origin)
Neuromedin-K receptor = target: T3, Neuromedin-K receptor (Homo sapiens, UniProt P29371); assay: Inhibition of NK3 receptor (unknown origin)
T3 sequence (P29371 whole entry): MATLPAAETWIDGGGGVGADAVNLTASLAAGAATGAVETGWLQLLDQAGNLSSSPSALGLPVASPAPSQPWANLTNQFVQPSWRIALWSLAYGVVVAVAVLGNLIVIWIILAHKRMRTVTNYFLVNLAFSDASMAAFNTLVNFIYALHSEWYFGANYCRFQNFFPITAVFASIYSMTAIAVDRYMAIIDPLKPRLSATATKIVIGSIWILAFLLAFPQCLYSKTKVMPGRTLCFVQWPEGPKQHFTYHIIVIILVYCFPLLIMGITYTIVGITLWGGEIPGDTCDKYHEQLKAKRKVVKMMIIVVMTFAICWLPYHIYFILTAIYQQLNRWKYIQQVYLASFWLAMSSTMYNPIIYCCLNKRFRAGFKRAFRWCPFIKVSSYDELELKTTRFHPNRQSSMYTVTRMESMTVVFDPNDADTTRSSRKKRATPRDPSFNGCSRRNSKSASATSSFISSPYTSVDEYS

[15] = target: T4, 5-hydroxytryptamine receptor 1A (Homo sapiens, UniProt P08908); assay: Inhibition of 5HT1A receptor (unknown origin)
T4 sequence (P08908 whole entry): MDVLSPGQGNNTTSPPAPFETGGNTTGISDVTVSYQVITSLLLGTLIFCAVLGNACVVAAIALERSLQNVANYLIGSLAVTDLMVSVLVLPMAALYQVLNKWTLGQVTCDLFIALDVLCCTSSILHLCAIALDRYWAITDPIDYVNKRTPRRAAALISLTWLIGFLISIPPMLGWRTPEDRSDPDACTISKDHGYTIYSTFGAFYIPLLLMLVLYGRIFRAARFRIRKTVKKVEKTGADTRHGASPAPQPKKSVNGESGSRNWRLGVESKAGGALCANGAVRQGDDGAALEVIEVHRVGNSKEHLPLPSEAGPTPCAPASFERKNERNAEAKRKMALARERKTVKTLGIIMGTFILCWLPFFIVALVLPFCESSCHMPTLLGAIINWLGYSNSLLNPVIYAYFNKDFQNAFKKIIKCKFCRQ

Gerbillinae [16] = assay: Antidepressant activity in gerbil assessed as decrease in immobility time at 10 to 30 mg/kg, ip administered for 30 mins prior to testing measured for 6 mins by forced swimming test; assay type: functional, organism-based
[17] = target: 5-hydroxytryptamine receptor 2A (Homo sapiens, UniProt P28223); assay: Inhibition of 5HT2A receptor (unknown origin)
[18] = Drug uptake in gerbil serum at 10 mg/kg, ip after 36 mins; assay type: ADME, organism-based; design: dose 10 mg/kg, route intraperitoneal; conditions: gerbillinae, read-out: Drug uptake; summary of the method: as §1
[19] = Ratio of drug level in brain to serum in gerbil at 1 mg/kg, ip after 36 mins; assay type: ADME, organism-based; design: dose 1 mg/kg, route intraperitoneal; conditions: gerbillinae; summary of the method: as §3
[20] = target: Histamine H2 receptor (Homo sapiens) (UniProt P25021); assay: Inhibition of histamine H2 receptor (unknown origin) at 10 uM; summary of the method: as §2
[21] = Ratio of drug level in brain to serum in gerbil at 10 mg/kg, ip after 36 mins; assay type: ADME, organism-based; design: dose 10 mg/kg, route intraperitoneal; conditions: gerbillinae; summary of the method: as §3
[22] = Ratio of drug level in brain to serum in gerbil at 0.3 mg/kg, ip after 36 mins; assay type: ADME, organism-based; design: dose 0.3 mg/kg, route intraperitoneal; conditions: gerbillinae; summary of the method: as §3
[23] = Ratio of drug level in brain to serum in gerbil at 30 mg/kg, ip after 36 mins; assay type: ADME, organism-based; design: dose 30 mg/kg, route intraperitoneal; conditions: gerbillinae; summary of the method: as §3
Gerbillinae [24] = assay: Toxicity in gerbil assessed as behavioral change measuring spontaneous locomotor activity at 0.1 to 1 mg/kg, ip after 30 mins relative to vehicle-treated control; assay type: organism-based; design: dose 0.1-1 mg/kg, route intraperitoneal; conditions: in vivo, 0.5 h
[25] = target: T2, Sodium-dependent noradrenaline transporter; assay: Inhibition of NET (unknown origin) at 10 uM; summary of the method: as §2
[26] = target: T5, 5-hydroxytryptamine receptor 2C (Homo sapiens, UniProt P28335); assay: Inhibition of 5HT2C receptor (unknown origin)
T5 sequence (P28335 whole entry): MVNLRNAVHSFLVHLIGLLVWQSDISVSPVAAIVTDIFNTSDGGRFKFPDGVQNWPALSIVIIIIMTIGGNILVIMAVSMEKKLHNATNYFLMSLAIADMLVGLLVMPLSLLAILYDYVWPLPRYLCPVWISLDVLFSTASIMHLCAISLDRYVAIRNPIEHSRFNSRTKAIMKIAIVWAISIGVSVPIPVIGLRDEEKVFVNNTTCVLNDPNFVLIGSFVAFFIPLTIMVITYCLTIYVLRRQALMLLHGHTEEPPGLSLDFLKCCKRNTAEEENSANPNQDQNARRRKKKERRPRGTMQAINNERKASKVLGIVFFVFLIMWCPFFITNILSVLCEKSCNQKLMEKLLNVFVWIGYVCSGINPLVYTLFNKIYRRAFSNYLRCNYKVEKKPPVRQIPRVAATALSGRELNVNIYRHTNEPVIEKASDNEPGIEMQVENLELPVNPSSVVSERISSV

T1 sequence (Q01959 whole entry): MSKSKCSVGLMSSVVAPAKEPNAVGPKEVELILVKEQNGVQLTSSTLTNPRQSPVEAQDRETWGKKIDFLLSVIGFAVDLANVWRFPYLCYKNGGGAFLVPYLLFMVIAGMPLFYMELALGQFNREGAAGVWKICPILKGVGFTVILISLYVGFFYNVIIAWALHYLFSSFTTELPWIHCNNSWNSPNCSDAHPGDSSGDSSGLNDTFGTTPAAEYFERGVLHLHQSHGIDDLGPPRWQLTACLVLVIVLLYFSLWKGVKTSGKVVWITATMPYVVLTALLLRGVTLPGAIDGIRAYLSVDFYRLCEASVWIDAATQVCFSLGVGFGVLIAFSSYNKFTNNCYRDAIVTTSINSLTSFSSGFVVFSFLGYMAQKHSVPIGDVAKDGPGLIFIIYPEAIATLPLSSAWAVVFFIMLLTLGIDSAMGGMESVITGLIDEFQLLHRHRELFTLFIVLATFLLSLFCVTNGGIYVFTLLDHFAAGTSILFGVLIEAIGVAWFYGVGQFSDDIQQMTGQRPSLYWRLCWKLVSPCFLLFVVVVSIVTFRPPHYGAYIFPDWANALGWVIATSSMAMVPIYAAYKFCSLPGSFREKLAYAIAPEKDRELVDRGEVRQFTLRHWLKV
T2 sequence (P23975 whole entry): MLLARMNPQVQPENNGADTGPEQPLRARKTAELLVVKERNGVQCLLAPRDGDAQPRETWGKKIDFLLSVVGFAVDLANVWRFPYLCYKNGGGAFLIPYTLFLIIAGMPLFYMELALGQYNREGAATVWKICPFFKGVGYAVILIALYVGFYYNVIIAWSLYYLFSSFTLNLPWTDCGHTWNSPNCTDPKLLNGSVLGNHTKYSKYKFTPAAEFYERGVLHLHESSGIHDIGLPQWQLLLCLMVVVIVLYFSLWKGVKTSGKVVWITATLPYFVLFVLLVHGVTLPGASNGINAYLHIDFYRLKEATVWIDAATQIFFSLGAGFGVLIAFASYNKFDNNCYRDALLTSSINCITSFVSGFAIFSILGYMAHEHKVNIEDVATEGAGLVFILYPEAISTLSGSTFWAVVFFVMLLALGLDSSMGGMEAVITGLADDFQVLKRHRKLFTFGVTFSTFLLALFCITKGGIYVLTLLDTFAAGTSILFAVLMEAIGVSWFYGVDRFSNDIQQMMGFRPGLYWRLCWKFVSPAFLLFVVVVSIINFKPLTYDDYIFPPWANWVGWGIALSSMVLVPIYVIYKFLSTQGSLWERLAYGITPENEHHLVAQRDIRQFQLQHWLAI
Histamine H2 receptor (Homo sapiens), sequence (P25021 whole entry): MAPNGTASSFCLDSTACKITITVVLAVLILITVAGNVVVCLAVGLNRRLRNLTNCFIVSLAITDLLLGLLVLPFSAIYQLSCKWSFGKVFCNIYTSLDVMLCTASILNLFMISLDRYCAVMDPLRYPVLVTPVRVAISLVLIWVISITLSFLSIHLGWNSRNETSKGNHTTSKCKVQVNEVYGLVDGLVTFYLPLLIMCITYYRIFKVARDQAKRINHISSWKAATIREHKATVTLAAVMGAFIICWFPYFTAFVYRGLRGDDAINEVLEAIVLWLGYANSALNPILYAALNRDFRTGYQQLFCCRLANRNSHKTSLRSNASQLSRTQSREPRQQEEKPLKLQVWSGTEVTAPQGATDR
5-hydroxytryptamine receptor 2A, sequence (P28223 whole entry): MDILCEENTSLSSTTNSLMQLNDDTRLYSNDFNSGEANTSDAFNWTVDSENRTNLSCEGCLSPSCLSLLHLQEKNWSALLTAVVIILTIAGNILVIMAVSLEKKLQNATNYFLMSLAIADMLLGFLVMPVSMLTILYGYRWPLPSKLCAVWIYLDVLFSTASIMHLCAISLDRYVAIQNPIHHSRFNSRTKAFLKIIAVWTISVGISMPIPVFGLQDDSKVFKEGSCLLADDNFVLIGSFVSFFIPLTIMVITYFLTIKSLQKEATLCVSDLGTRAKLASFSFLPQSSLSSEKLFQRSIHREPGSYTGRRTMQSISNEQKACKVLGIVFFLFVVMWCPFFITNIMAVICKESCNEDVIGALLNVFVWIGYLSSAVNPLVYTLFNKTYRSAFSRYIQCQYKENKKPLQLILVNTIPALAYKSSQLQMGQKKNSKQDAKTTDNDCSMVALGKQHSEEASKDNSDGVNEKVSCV
Histamine H1 receptor (Homo sapiens), sequence (P35367 whole entry): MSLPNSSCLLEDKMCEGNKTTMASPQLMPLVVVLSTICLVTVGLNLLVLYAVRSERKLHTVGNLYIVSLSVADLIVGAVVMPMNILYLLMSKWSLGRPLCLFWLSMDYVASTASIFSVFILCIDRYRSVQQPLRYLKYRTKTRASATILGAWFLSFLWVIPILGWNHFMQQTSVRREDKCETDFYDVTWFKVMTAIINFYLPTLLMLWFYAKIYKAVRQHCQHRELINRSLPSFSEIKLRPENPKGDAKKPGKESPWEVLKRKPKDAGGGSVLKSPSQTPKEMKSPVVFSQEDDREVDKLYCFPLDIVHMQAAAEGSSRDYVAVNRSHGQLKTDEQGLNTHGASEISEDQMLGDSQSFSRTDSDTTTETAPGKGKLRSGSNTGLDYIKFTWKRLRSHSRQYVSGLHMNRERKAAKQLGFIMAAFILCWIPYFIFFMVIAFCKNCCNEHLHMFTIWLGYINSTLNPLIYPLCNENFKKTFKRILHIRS

concentration at 0.6 h [1]: 3.6 nM
concentration at 0.6 h [2]: 7300 nM
IC50 [3]: > 1000 nM
inhibition [4]: Active
concentration at 0.6 h [5]: 4300 nM
IC50 [6]: 2 nM
inhibition [8]: Active
concentration at 0.6 h [9]: 150 nM
Kp at 0.6 h [10]: 2.3
concentration at 0.6 h [12]: 35 nM
Kp at 0.6 h [13]: 4.2
IC50 [14]: > 1000 nM
IC50 (Neuromedin-K receptor): > 1000 nM
IC50 [15]: > 1000 nM
IC50 [17]: > 1000 nM
concentration at 0.6 h [18]: 730 nM
Kp at 0.6 h [19]: 3.2
inhibition [20]: Active
Kp at 0.6 h [21]: 5.2
Kp at 0.6 h [22]: 3.2
Kp at 0.6 h [23]: 2.3
inhibition [25]: Active
IC50 [26]: > 1000 nM
Structure (SMILES): FC(F)(F)c1cc(COCC2(c3ccccc3)CCNCC2)cc(C(F)(F)F)c1
Activity (Gerbillinae [7]): Active
Activity (Gerbillinae [11]): inactive
Activity (Gerbillinae [16]): inactive
Activity (Gerbillinae [24]): Non-toxic
